≈ marks a conversion by molar mass, not a printed value. Calls of active or inactive are those of the source. The calls are words filed in the database; no cut-off is given here.
Experiments:
[1] = target: CDK12/Cyclin K (Homo sapiens, UniProt Q9NYV4); assay: Inhibition of N-terminal FLAG-tagged human full-length CDK12 (1 to 1490 residues)/N-terminal His-tagged CycK (1 to 580 residues) expressed in Sf9 cells assessed as reduction in ATP-dependent ULight-4E-BP1 (Thr37/Thr46) substrate peptide phosphorylation pre-incubated for 60 mins by LANCE Ultra assay
[2] = target: CDK2/Cyclin A2 (Homo sapiens, UniProt P24941); assay: Inhibition of GST-tagged human CDK2/CCNA2 (04 to 103 residues) pre-incubated for 5 mins before addition of histone H1 substrate and [gamma-33P]ATP and measured after 20 mins by radiometric assay; format: protein-complex assay
Summary of the method: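 GST-CDK2/CCNA2 at 1.8 mU/well in 25 mM HEPES pH 7.5, 10 mM Mg acetate, 1 mM DTT. Compound and enzyme together 5 min at room temperature before ATP start. Final levels: histone H1 1 μg/well, [γ-33P]ATP 500 nM. Reaction 20 min at room temperature, stopped with 10% TCA. Filter capture, phosphoric acid wash, scintillation counting. IC50 reported.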

[3] = Permeability of the compound at 10 umol/L incubated for 3 hrs by LC/MS/MS detection based PAMPA method; format: ADME; settings: read-out: permeability
Summary of the method: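 PAMPA: donor buffer pH 7.4 holding 10 μmol/L compound; acceptor filter coated with GIT-0 lipid, acceptor sink buffer. 3 h at room temperature. Compound in donor and acceptor wells quantified by LC/MS/MS.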

[4] = Partition coefficient between 1-octanol and aqueous buffer, log D of the compound at pH 7.4 buffer by chromatography; format: physicochemical; settings: 1-octanol/aqueous buffer
Summary of the method: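 log D as octanol/buffer partition at pH 7.4, determined chromatographically.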

[5] = Solubility in aqueous buffer solution at pH 6.8 by UV absorbance spectroscopy; format: physicochemical
Summary of the method: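 Compound in DMSO spiked into aqueous buffer pH 6.8 and incubated. Precipitate removed by filtration, dissolved compound quantified by UV absorbance of the filtrate.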

[6] = target: CDK9/cyclin T1 (Homo sapiens, UniProt P50750); format: protein-complex assay
[7] = target: CDK7/Cyclin H/MNAT1 (Homo sapiens, UniProt P50613)
[8] = target: CDK8/Cyclin C (Homo sapiens, UniProt P49336); assay: Inhibition of GST-tagged human CDK8/CycC (04 to 109 residues) using kinase tracer 236 probe incubated for 60 mins by TR-FRET assay; format: protein-complex assay
[9] = target: T1, Dual specificity tyrosine-phosphorylation-regulated kinase 2 (Homo sapiens) (UniProt Q92630); assay: Inhibition of N-terminal GST tagged recombinant full-length human DYRK2 expressed in Escherichia coli at 1 uM
T1 sequence (whole entry): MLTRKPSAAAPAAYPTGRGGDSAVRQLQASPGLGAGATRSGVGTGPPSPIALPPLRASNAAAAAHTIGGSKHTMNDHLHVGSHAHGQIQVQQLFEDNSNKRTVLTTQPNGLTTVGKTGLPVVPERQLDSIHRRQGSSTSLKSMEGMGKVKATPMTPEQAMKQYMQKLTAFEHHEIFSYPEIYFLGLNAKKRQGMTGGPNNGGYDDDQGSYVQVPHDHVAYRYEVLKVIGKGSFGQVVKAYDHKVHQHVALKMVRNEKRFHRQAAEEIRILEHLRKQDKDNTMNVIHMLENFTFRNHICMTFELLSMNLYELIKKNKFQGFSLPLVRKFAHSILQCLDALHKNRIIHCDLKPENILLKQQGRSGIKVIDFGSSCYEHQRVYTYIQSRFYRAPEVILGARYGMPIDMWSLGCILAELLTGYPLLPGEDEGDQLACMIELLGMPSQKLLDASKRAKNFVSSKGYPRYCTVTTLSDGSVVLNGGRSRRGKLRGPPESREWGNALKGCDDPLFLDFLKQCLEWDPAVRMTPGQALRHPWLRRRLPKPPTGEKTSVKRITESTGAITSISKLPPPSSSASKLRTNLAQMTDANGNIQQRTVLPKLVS

[10] = test system: SK-BR-3; assay: Growth inhibition of human SK-BR-3 cells incubated for 72 hrs by cell-titer-Glo luminescent cell viability assay; format: functional; settings: SK-BR-3, 72 h
Summary of the method: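 SK-BR-3 (ATCC) kept in medium with 10% FBS, penicillin and streptomycin, subcultured every 3 days. 3 × 10^3 cells seeded, left overnight, then compound diluted in culture medium added. Viability by CellTiter-Glo luminescence after 72 h.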

[11] = target: T2, Serine/threonine-protein kinase TAO1 (Homo sapiens) (UniProt Q7L7X3); assay: Inhibition of N-terminal GST tagged recombinant human TAOK1 (1 to 314 residues) expressed in baculovirus infected Sf9 cells at 1 uM
T2 sequence (whole entry): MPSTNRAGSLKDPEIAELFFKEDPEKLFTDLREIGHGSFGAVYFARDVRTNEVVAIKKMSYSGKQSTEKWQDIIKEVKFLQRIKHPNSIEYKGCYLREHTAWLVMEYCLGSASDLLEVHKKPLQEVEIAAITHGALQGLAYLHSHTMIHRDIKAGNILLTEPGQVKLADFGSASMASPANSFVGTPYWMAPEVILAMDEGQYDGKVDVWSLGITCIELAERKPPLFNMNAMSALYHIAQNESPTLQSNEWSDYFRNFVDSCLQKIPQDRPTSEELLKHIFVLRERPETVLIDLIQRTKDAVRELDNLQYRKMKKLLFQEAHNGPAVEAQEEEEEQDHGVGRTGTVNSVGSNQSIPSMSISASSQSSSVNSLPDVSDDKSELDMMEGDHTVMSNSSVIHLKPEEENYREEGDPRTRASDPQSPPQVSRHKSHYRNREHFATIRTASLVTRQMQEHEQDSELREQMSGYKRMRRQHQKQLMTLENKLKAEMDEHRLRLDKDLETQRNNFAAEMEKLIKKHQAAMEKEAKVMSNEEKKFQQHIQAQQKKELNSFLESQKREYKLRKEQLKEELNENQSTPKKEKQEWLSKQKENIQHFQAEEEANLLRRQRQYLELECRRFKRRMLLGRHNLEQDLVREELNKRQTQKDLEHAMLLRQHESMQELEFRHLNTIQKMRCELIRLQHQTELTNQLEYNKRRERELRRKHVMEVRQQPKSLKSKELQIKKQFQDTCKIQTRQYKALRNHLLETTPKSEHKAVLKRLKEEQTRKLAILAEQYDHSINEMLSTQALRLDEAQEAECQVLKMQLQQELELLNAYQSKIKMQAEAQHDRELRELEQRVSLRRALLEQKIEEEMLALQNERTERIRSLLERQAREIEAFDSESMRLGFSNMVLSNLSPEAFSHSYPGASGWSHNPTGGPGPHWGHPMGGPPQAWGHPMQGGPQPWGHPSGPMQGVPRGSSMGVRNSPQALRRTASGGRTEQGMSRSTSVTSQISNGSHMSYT

[12] = target: Cyclin-dependent kinase 12 (Homo sapiens, UniProt Q9NYV4); assay: Time dependent inhibition of human CDK12 incubated for 0 to 5 hrs using ULight-4E-BP1 (Thr37/Thr46) substrate by LANCE system based assay
[13] = target: STE20/SPS1-related proline-alanine-rich protein kinase (Homo sapiens) (UniProt Q9UEW8); assay: Inhibition of N-terminal His tagged recombinant full-length human STK39 expressed in baculovirus infected Sf9 cells at 1 uM
[14] = organism: Homo sapiens; assay: Selectivity index, ratio of IC50 for inhibition of GST-tagged human CDK2/CCNA2 (04 to 103 residues) to IC50 for inhibition of N-terminal FLAG-tagged human full-length CDK12 (1 to 1490 residues)/N-terminal His-tagged CycK (1 to 580 residues) expressed in Sf9 cells
Summary of the method: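 Ratio of two IC50s. CDK2/CCNA2: radiometric assay, 1.8 mU/well enzyme, histone H1 (1 μg/well), 500 nM [γ-33P]ATP, 5 min compound preincubation, 20 min at room temperature, TCA stop, filter-bound counts. In-house CDK12/CycK (30 nM): LANCE TR-FRET, ULight-4E-BP1 peptide 150 nM, ATP 10 μM, HEPES pH 7.5, 60 min preincubation, EDTA/Eu-antibody stop.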

Chain of CDK12/Cyclin K (O75909 whole entry, the tested form may be a part): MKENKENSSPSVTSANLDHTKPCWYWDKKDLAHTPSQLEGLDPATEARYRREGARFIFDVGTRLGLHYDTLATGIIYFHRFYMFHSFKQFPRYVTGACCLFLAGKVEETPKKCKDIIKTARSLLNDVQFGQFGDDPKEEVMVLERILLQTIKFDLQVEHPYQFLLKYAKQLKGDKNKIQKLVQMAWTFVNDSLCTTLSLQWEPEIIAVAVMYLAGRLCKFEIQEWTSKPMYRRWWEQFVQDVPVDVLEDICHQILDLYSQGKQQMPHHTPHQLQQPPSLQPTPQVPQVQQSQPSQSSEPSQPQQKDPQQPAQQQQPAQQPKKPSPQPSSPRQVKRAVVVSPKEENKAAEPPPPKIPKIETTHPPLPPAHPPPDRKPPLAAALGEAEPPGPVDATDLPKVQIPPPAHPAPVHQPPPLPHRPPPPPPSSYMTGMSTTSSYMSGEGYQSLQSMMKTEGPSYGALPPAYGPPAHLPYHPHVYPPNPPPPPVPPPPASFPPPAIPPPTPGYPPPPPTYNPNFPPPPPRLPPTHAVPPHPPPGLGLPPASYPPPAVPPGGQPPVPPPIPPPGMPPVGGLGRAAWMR
Chain of CDK12/Cyclin K (Q9NYV4 whole entry, the tested form may be a part): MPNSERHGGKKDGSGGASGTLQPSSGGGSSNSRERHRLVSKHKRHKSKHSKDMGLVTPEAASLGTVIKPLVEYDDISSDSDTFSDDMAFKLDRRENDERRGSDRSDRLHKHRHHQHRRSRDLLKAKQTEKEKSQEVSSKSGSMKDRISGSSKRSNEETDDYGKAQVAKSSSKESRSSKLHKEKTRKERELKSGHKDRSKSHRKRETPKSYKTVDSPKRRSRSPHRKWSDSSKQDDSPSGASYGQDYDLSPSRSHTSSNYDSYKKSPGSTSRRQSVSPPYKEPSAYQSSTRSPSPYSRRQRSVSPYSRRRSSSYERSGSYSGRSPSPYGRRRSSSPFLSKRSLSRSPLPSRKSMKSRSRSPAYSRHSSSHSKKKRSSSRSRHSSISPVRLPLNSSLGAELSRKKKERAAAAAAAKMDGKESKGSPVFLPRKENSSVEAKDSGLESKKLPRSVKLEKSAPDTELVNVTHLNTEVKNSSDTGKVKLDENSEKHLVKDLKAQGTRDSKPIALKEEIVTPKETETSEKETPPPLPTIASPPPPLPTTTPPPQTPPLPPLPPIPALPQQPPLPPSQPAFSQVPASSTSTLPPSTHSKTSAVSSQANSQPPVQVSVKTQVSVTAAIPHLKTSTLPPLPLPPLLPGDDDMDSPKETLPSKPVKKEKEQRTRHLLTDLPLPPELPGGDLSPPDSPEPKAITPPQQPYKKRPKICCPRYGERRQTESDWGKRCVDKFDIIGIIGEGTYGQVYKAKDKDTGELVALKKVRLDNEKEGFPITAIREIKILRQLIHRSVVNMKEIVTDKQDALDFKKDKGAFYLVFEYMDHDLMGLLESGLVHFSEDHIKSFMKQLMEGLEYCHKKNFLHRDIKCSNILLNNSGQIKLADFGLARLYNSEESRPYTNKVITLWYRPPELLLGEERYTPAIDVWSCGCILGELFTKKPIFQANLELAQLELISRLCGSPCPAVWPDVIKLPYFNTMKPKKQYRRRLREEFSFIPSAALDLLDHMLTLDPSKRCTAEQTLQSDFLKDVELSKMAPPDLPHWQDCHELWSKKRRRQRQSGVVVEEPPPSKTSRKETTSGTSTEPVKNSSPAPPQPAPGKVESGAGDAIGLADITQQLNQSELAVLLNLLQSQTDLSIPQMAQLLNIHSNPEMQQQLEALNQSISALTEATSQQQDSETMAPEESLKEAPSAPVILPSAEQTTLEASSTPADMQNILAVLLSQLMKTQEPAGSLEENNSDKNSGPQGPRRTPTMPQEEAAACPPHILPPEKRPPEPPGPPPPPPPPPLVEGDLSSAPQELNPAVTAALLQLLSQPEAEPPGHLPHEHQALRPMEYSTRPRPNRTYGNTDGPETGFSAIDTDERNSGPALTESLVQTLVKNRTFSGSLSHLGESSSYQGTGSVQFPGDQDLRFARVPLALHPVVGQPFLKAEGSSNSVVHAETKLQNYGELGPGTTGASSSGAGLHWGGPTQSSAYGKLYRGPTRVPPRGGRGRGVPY
Chain of CDK9/cyclin T1 (O60563 whole entry): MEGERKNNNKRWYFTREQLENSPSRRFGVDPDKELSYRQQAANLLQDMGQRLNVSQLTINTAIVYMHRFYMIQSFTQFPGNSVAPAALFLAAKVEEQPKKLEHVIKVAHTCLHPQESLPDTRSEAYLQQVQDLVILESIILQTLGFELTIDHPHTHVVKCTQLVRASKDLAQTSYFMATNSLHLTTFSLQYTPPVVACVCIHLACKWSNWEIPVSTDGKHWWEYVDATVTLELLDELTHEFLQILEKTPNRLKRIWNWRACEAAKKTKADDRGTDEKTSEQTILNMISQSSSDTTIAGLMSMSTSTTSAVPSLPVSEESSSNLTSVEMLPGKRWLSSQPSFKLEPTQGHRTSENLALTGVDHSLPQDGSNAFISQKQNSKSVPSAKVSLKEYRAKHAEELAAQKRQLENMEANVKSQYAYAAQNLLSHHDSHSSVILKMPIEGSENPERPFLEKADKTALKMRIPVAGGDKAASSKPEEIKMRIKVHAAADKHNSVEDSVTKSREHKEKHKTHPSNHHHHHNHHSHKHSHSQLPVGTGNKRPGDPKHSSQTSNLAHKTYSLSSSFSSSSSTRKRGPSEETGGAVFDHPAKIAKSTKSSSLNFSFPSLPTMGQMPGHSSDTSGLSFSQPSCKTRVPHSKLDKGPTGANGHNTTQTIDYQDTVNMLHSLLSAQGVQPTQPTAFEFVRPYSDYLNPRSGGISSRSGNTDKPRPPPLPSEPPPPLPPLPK
Chain of CDK9/cyclin T1 (P50750 whole entry): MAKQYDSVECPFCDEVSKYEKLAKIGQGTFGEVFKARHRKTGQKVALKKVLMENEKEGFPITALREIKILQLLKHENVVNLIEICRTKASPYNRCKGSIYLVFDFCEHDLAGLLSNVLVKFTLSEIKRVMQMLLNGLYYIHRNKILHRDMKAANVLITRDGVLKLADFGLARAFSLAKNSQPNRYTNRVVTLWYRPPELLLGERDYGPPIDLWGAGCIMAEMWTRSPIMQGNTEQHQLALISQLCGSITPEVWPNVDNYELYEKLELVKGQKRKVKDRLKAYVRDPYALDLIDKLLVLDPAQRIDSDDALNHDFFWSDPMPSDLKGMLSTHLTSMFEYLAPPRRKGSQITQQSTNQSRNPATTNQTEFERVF
Chain of CDK8/Cyclin C (P49336 whole entry, the tested form may be a part): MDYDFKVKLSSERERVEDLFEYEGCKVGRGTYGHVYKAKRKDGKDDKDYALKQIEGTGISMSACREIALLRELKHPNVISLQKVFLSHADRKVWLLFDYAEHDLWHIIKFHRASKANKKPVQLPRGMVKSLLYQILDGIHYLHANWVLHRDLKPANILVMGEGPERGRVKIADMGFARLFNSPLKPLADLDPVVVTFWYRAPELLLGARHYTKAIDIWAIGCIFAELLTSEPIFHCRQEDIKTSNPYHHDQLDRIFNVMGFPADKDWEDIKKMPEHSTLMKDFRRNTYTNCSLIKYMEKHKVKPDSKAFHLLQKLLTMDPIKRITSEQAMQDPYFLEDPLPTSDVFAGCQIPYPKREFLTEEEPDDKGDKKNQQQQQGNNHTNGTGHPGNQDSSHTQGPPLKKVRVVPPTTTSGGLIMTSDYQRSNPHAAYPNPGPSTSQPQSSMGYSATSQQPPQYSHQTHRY
Chain of CDK8/Cyclin C (P24863 whole entry, further chain, the tested form may be a part): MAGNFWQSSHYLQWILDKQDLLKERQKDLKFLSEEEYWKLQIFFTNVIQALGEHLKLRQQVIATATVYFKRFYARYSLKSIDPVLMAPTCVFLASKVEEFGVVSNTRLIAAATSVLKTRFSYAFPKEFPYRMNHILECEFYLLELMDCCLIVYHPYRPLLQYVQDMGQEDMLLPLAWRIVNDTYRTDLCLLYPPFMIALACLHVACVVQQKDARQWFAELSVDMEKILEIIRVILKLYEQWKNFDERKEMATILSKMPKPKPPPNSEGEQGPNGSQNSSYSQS
Chain of CDK7/Cyclin H/MNAT1 (P51946 whole entry, the tested form may be a part): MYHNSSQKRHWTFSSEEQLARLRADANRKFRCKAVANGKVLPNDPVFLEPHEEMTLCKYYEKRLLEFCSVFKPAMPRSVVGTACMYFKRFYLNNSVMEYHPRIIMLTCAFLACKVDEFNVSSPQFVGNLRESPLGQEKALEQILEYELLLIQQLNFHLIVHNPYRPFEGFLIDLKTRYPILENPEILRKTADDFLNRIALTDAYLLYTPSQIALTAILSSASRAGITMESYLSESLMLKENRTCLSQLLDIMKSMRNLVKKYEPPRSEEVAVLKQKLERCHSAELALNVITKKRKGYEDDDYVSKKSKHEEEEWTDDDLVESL
Chain of CDK7/Cyclin H/MNAT1 (P50613 whole entry, the tested form may be a part): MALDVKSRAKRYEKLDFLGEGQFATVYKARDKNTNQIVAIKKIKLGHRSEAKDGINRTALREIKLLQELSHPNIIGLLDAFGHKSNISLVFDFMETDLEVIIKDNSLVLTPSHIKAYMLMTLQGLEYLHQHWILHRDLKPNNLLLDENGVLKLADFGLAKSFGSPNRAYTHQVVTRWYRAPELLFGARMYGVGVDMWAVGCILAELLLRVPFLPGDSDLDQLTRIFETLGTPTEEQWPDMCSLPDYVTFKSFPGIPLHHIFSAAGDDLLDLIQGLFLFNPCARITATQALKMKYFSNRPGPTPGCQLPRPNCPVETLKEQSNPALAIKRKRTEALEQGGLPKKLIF
Chain of CDK7/Cyclin H/MNAT1 (P51948 whole entry, further chain, the tested form may be a part): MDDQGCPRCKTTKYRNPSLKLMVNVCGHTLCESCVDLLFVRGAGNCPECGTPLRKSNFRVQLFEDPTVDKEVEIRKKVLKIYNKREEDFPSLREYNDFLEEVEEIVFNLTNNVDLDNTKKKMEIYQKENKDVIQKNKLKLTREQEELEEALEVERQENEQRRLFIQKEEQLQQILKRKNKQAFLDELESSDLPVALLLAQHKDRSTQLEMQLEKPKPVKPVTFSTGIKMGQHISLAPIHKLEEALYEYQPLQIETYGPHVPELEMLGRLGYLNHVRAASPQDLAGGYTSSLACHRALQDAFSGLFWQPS
Chain of Cyclin-dependent kinase 12 (Q9NYV4 whole entry, looked up): as the sequence (Q9NYV4 whole entry, the tested form may be a part) above

Compound | IC50 [1] [nM] | IC50 [2] [nM] | also measured
Cn1cc(-c2ccc(N(C(=O)CCc3ccccc3)[C@H]3CC[C@H](Nc4ccc(C#N)cn4)CC3)cc2)cn1 | 160 | 2900 | 
COC(=O)N(c1ccc(-c2cnn(C)c2)cc1)[C@H]1CC[C@H](Nc2ccc(C#N)cn2)CC1 | 200 | 1600 | 
Cn1ccc(-c2ccc(N(C(=O)NCc3ccccc3)[C@H]3CC[C@H](Nc4ccc(C#N)cn4)CC3)cc2)cc1=O | 44 | > 100000 | Papp at 3 h, 10 µM [3]: 24.7 ×10⁻⁶ cm/s; chromatographic logD [4]: 2.3; solubility [5]: < 0.08 µg/mL; IC50 [6]: > 30000 nM
CC(=O)N(c1ccc(-c2cnn(C)c2)cc1)[C@H]1CC[C@H](Nc2ccc(C#N)cn2)CC1 | 130 | 470 | 
Cn1cc(-c2ccc(S(=O)(=O)N3CCC(Nc4ccc(C#N)cn4)CC3)cc2)cn1 | 360 | 10 | IC50 [7]: > 10000 nM; IC50 [8]: > 10000 nM; IC50 [6]: > 30000 nM
Cn1cc(-c2ccc(S(=O)(=O)N3CCC(Nc4ccc(C(F)(F)F)cn4)CC3)cc2)cn1 | 1800 | 5.8 | 
CC(=O)N(c1ccc(-c2cnn(C)c2)cc1)[C@H]1CC[C@H](Nc2ncc3ccccc3n2)CC1 | 13 | 24 | 
N#Cc1ccc(N[C@H]2CC[C@H](N(C(=O)NCc3ccccc3)c3ccccc3)CC2)nc1 | 63 | 56000 | chromatographic logD [4]: 3.3; solubility [5]: 4 µg/mL (≈ 9.4 µM); IC50 [6]: > 30000 nM
CC(=O)N(c1ccc(-c2cnn(C)c2)cc1)[C@H]1CC[C@@H](Nc2ccc(C#N)cn2)CC1 | > 30000 | > 100000 | 
Cn1cc(-c2ccc(S(=O)(=O)N3CCC(Nc4cccc(C#N)n4)CC3)cc2)cn1 | > 30000 | 46000 | 
Cn1cc(-c2ccc(S(=O)(=O)N3CCC(Nc4ccc(C#N)cc4)CC3)cc2)cn1 | > 30000 |  | 
Cn1cc(-c2ccc(C(=O)N3CCC(Nc4ccc(C#N)cn4)CC3)cc2)cn1 | 23000 |  | 
Cn1cc(-c2ccc(N(C(=O)OCc3ccccc3)[C@H]3CC[C@H](Nc4ccc(C#N)cn4)CC3)cc2)cn1 | 640 | 2500 | 
COc1ccc(NC2CCN(S(=O)(=O)c3ccc(-c4cnn(C)c4)cc3)CC2)nc1 | > 30000 | 21000 | 
Cn1cc(-c2ccc(N(C(=O)NCC3CCCCC3)[C@H]3CC[C@H](Nc4ccc(C#N)cn4)CC3)cc2)cn1 | 99 | > 100000 | 
Cn1cc(-c2ccc(N(C(=O)NCc3ccccc3)[C@H]3CC[C@H](Nc4ccc(C#N)cn4)CC3)cc2)ccc1=O |  |  | Papp at 3 h, 10 µM [3]: 27.3 ×10⁻⁶ cm/s; chromatographic logD [4]: 2.4; IC50 [7]: > 10000 nM; inhibition [9]: > 80%; GI50 [10]: 800 nM; inhibition [11]: > 80%; solubility [5]: 7.7 µg/mL (≈ 14.5 µM); IC50 [8]: > 10000 nM; IC50 [6]: 16000 nM; TDI [12]: inactive; inhibition [13]: > 80%
CN(C)C/C=C/C(=O)Nc1ccc(C(=O)N2CCC[C@@H](Nc3ncc(Cl)c(-c4c[nH]c5ccccc45)n3)C2)cc1 |  |  | TDI [12]: Active
N#Cc1ccc(N[C@H]2CC[C@H](N(C(=O)NCc3ccccc3)c3ccc(-c4cccnc4)cc3)CC2)nc1 | 59 | > 100000 | Papp at 3 h, 10 µM [3]: 28 ×10⁻⁶ cm/s; chromatographic logD [4]: 3; solubility [5]: 0.67 µg/mL (≈ 1.33 µM); IC50 [6]: > 30000 nM

More lines, main results first:

IC50 [1] [nM] | IC50 [2] [nM] | Compound | also measured
460 | 4800 | CCNC(=O)N(c1ccc(-c2cnn(C)c2)cc1)[C@H]1CC[C@H](Nc2ccc(C#N)cn2)CC1 | 
8600 | 9800 | Cn1cc(-c2ccc(N[C@H]3CC[C@H](Nc4ccc(C#N)cn4)CC3)cc2)cn1 | 
> 30000 | 68000 | CN(c1ccc(C#N)cn1)C1CCN(S(=O)(=O)c2ccc(-c3cnn(C)c3)cc2)CC1 | 
110 | 31 | Cn1cc(-c2ccc(N([C@H]3CC[C@H](Nc4ccc(C#N)cn4)CC3)S(C)(=O)=O)cc2)cn1 | 
310 | 27000 | Cn1c(-c2ccc(N(C(=O)NCc3ccccc3)[C@H]3CC[C@H](Nc4ccc(C#N)cn4)CC3)cc2)cccc1=O | chromatographic logD [4]: 2.6; solubility [5]: < 0.09 µg/mL; IC50 [6]: > 30000 nM
> 30000 | 1200 | Cn1cc(-c2ccc(S(=O)(=O)N3CCC(Nc4ccccn4)CC3)cc2)cn1 | 
> 30000 | 32 | Cn1cc(-c2ccc(S(=O)(=O)N3CCC(Nc4cc(C#N)ccn4)CC3)cc2)cn1 | 
16000 |  | Cn1cc(-c2ccc(CN3CCC(Nc4ccc(C#N)cn4)CC3)cc2)cn1 | 
63 | > 100000 | Cn1cc(-c2ccc(N(C(=O)NCc3ccccc3)[C@H]3CC[C@H](Nc4ccc(C#N)cn4)CC3)cc2)cn1 | Papp at 3 h, 10 µM [3]: 28.8 ×10⁻⁶ cm/s; chromatographic logD [4]: 2.8; solubility [5]: 0.33 µg/mL (≈ 0.653 µM); IC50 [6]: > 30000 nM; Ratio IC50 [14]: > 800
250 | 18000 | Cn1cccc(-c2ccc(N(C(=O)NCc3ccccc3)[C@H]3CC[C@H](Nc4ccc(C#N)cn4)CC3)cc2)c1=O | chromatographic logD [4]: 2.7; solubility [5]: 4.7 µg/mL (≈ 8.82 µM); IC50 [6]: 15000 nM

From ChEMBL document CHEMBL4145674, “Discovery of 3-Benzyl-1-( trans-4-((5-cyanopyridin-2-yl)amino)cyclohexyl)-1-arylurea Derivatives as Novel and Selective Cyclin-Dependent Kinase 12 (CDK12) Inhibitors” (J Med Chem, 2018)
